BAP1 block: blocks human BAP1 ubiquitin-AMC hydrolysis; 0.48% of 72,000 active; calls only at 20 µM; recombinant BAP1, Ub-AMC hydrolysis fluorescence kinetic; hits give low values; AID 436;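 active = activity remaining at or below 50% of control, provided the compound also passes the data quality filters; inactive = the rest, including low values that fail the filters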;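 also: 100% = DMSO wells rate and 0% = substrate alone blank rate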
ERa SRC1 pot: enhances coactivator binding to human estrogen receptor alpha; P03372; 1.3% of 86,000 active; TR-FRET ERalpha-LBD/SRC-Cy5 coactivator binding, 2 h; 100 = basal binding, no effect; AID 639; coactivator binding (% of control), % at 25.6 µM; in the data active = activity above about 200%;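 also: binding measured in presence of low estradiol as agonist stimulus; 0% = peptide alone without receptor and 100% = receptor with peptide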
ERb SRC1 inh: ER-beta (human) coactivator binding inhibition | inhibition, % at 25.6 µM | TR-FRET ER-beta LBD / SRC1-Cy5 peptide binding; receptor agonist-loaded with 1 µM estradiol | 1.3% of 86,000 active | AID 633;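 active = compounds whose percent inhibition of the receptor-coactivator binding signal exceeds about 50% in the single-dose screen, limit read from the data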;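 also: 0% = receptor plus peptide wells without compound and 100% = peptide-only wells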
ERa SRC1 inh: ER-alpha (human) coactivator binding inhibition. 1.7% of 86,000 active. AID 629. TR-FRET ER-alpha LBD / SRC-1 peptide, estradiol-bound. inhibition, % at 25.6 µM; in the data active = inhibition above about 50%;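 also: 0% = receptor plus peptide control and 100% = peptide only without receptor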
RORA act: activates the human nuclear receptor RORA. CHO-K1 Gal4-RORA LBD luciferase reporter, luminescence; percent increase over mock-subtracted basal signal. P35398. activation, % at 10 µM. 1.5% of 65,000 active;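 active = activation above the mean of all tested compounds plus 3 SD, cut at about 49% in these data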;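 also: 0% = DMSO-treated RORA cells and 100% = added signal equal to DMSO minus mock-transfected cells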
Target sequence (P35398 whole entry, looked up, the tested form may be a part): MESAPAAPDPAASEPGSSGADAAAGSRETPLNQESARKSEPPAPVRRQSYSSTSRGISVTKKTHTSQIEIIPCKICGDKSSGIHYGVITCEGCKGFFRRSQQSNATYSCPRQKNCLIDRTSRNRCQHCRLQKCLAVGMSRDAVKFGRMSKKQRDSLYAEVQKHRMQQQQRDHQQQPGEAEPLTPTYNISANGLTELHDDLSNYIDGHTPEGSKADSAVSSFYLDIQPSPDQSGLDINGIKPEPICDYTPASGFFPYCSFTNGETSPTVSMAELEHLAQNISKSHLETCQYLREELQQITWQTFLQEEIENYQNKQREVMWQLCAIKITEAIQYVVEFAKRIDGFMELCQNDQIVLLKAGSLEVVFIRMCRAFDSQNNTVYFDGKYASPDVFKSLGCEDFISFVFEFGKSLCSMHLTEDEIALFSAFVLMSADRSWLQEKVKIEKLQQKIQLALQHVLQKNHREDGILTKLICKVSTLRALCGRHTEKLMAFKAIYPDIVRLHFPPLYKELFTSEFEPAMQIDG
SF-1 act: activates the human nuclear receptor SF-1; CHO-K1 Gal4-SF-1 LBD luciferase reporter; % increase over DMSO SF-1-specific signal; 1.9% of 65,000 active; activation, % at 10 µM; AID 522; Q13285;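 active = activation above the mean activation of all tested compounds plus 3 SD, cut at about 50% in these data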
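System: CHO-K1 cells with Gal4–hSF-1 LBD chimera plus Gal4-driven luciferase; quantity: 4,000 CHO-K1 cells per well; compound: one dose, 10 µM compound, 1% DMSO; times: 20 h compound treatment, 37 °C; measured by: SteadyLite luciferase luminescence; read-out: percent activation versus DMSO; benchmarks: DMSO and mock-transfected background; replicates: one test per compound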
Active calls of the source: *; i = inactive; . = not tested or not shown; [ ] = another dose, or the depositor's remark. In the library only some 5.1% were active in any assay of this set; here they are far more common.

SMILES	BAP1 block	ERa SRC1 pot	ERb SRC1 inh	ERa SRC1 inh	RORA act	SF-1 act
CCN(CC)c1ccc(NC(=O)c2cccnc2)c(C)c1	.	104	-11	-9	.	.
Cn1c(-c2ccc3c(c2)OCO3)cnc1NCc1cccc(Cl)c1	i	94	-3	17	6	-3
O=c1oc2ccccc2cc1-c1cn2cccnc2n1	i	105	1	-2	55*	36
Cc1cc2c(C)c(C)c(=O)[nH]c2cc1N	.	16	44	69*[fluorescence artefact?]	.	.
CC(NC(=O)c1ccccc1)C1CC2CCC1C2 (configuration not stated)	i	.	.	.	.	.
CCOC(=O)c1ccc(NC(=O)COc2cc(C)c(Cl)c(C)c2)cc1	i	.	.	.	.	.
CN(/N=C/c1cccnc1)c1cnn(-c2ccc(F)c(Cl)c2)c(=O)c1Cl	.	125	37	61*	.	.
COC(=O)Nc1sccc1C(=O)Nc1sccc1C(=O)OC	.	201*	6	12	-11	3
COc1ccc(C2NC(=O)NC(C)=C2C(=O)OCCc2ccccc2)cc1OC (configuration not stated)	i	.	.	.	.	.
CCN1C(=O)NC(c2ccccc2[N+](=O)[O-])C(C(=O)OC2CCCCC2)=C1C (configuration not stated)	i	.	.	.	.	.
CCCCOc1ccc(C2C(N3C(=O)c4ccccc4C3=O)C(=O)N2c2ccc(C)cc2)cc1 (configuration not stated)	i	.	.	.	.	.
CCN1C(=Cc2ccc3ccccc3[n+]2CC)Sc2cc(NC(C)=O)ccc21	i	.	.	.	.	.
COc1ccc(C=Nc2ccc3c(c2)c2nc4ccccc4nc2n3C)c(O)c1	i	.	.	.	.	.
CSc1ccc(-c2cc(=O)c3ccccc3o2)cc1	i	94	2	6	32	63*
O=c1c2ccccc2nc(SCc2nc3ccccc3s2)n1Cc1ccco1	.	162	2	3	-16	-6
Cc1ccc(OCC(=O)Nc2ccccc2C)cc1C	i	.	.	.	.	.
CCC/C(=N/Nc1ccc(Cl)cc1)c1cnnc(-c2ccccc2)n1	.	12	67*[fluorescence artefact?]	94*	.	.
CN(C)c1cccc(C(=O)NC2CCCCCC2)c1	i	91	-8	-6	26	75*
CC(=O)Nc1ccc(N2C(=O)CSC2c2ccc(Br)cc2)cc1 (configuration not stated)	i	.	.	.	.	.
O=c1c2ccccc2nc(CSc2nnnn2-c2ccccc2)n1-c1ccccc1Cl	.	98	59*[fluorescence artefact?]	78*[fluorescence artefact?]	.	.
c1ccc(-c2nc3c4ccccc4nc(N4CCN(c5ccccn5)CC4)n3n2)cc1	i	215*[fluorescence artefact?]	-1	15	14	-6
CCOC(=O)c1ccc(CSc2ncn[nH]2)o1	i	95	8	-5	-21	3
Cn1c(=O)[nH]c(=O)c2c1nc(SCCO)n2CCc1ccccc1	i	.	.	.	.	.
CC(=O)c1cccc(NC(=O)c2nn3c(C(F)(F)F)c4c(nc3c2Cl)-c2ccccc2CC4)c1	i	.	.	.	.	.
CC1=C(C(=O)OCCCCl)C(c2ccc(C)cc2)NC(=O)N1 (configuration not stated)	i	.	.	.	.	.
SMILES	BAP1 block	ERa SRC1 pot	ERb SRC1 inh	ERa SRC1 inh	RORA act	SF-1 act
COc1c(C)cccc1C(=O)Nc1ccc(N2CCN(S(C)(=O)=O)CC2)cc1	i	175	1	3	46	107*
Cc1ccc(NC(=O)c2cc(C)on2)cc1	i	121	2	-4	30	60*
Cc1cc(NC(=O)CS(=O)(=O)c2cn(Cc3ccccc3Cl)c3ccccc23)no1	i	660*[fluorescence artefact?]	14	15	2	11
COC(=O)C1=C(O)/C(=C\c2ccc(CNC(=O)C(=O)Nc3ccc(C)c(C)c3)o2)N=C1C	.	42	41	74*	.	.
Cn1c(-c2ccc3c(c2)OCO3)cnc1NCc1ccccc1	i	94	1	10	10	68*
C=CCNc1nc(-c2cccc(OC)c2O)nc2ccccc12	i	85	29	58*	13	15
COc1cccc(CNc2ccc3c(c2)ncn3C(C)C)c1OC	i	114	2	6	27	55*
COc1ccc(-c2nnc(N)s2)cc1	i	125	-11	-7	50*	7
O=C(Cn1c2ccccc2c(=O)c2ccccc21)Nc1ccc2c(c1)OCCO2	i	.	.	.	.	.
N#CCCN(CCC#N)S(=O)(=O)c1ccccc1	i	.	.	.	.	.
COc1ccccc1-c1nn2c(-c3ccc(C(C)(C)C)cc3)nnc2s1	i	241*	42	44	-8	-12
CCc1ccc(NC(=O)c2cc(C)on2)cc1	i	.	.	.	12	31
O=C(Nc1ccc(Cl)cc1)N1CC=CCC1	i	120	-9	-3	52*	20
O=C(Nc1nc(-c2nc3ccccc3s2)cs1)c1ccco1	i	288*[fluorescence artefact?]	40	31	33	27
O=C(Nc1ccc2oc(-c3ccc4ccccc4c3)nc2c1)c1ccc(Cl)c([N+](=O)[O-])c1	i	.	.	.	.	.
COc1ccccc1NC(=O)COc1ccc(C(=O)OCC(=O)N2CCCC2=O)cc1OC	i	349*[fluorescence artefact?]	12	-5	-5	3
CCc1cc2c(=O)c(Oc3ccccc3)c(C(F)(F)F)oc2c(CN(C)C)c1O	i	.	.	.	.	.
CCn1cc([N+](=O)[O-])c(C(=O)N2N=C(c3ccc4ccccc4c3)CC2c2cc(Br)ccc2O)n1 (configuration not stated)	.	104	51*[fluorescence artefact?]	41	.	.
CNC(=O)C(O)C(O)C(=O)NC (configuration not stated)	i	.	.	.	.	.
OC1(c2cccc(C(F)(F)F)c2)CCN(c2ncnc3c2[nH]c2ccccc23)CC1	i	96	0	-6	-24	-22
O=C(Oc1cccc(-n2cnnn2)c1)c1sc2ccccc2c1Cl	i	246*	7	19	-7	-7
O=C(NCc1ccccc1)c1ccc2nc(-c3ccco3)c(-c3ccco3)nc2c1	.	36	97*[fluorescence artefact?]	93*[fluorescence artefact?]	.	.
CCC(=Nc1ccc(N)cc1)C1=C(O)C(C(=O)OC)C(C)(C)CC1=O (configuration not stated)	i	123	83*[fluorescence artefact?]	3	5	18
CC(C)C(=O)Nc1ccc(NC(=O)c2cc3ccccc3o2)cc1	i	114	1	-3	59*	24
C/C(N)=C(/C#N)C(=O)CSc1nnc(COc2ccccc2Cl)o1	i	77	59*	58*	10	16
Cc1ccc(S(=O)(=O)C2(C(=O)N3CCN(C4CCCCC4)CC3)CC2)cc1	i	.	.	.	20	-2
CCCOc1ccc(-c2nnc(N)s2)cc1	i	94	3	-5	44	59*
O=C(c1cccs1)c1coc2ccc(O)cc12	.	96	-6	-1	.	.
Cc1ccc(OCC(=O)Nc2ccc(-c3nc4ncccc4o3)cc2)c(C)c1	.	157	45	51*[fluorescence artefact?]	5	5
O=C(c1ccccc1Cl)N1CCN(C2=NS(=O)(=O)c3ccccc32)CC1	i	.	.	.	.	.

Screens deposited in PubChem by several laboratories.
